Here are results for 5 molecules from ChEMBL document CHEMBL1955829, “Synthesis and biological evaluation of 4β-sulphonamido and 4β-[(4'-sulphonamido)benzamide]podophyllotoxins as DNA topoisomerase-IIα and apoptosis inducing agents” (2012).

Each structure is given as a SMILES string. Calls of active or inactive are those of the source. The rule behind the calls is not given here.

In the first assay the test system is ZR-75-1. As to the kind of experiment: Growth inhibition of human ZR-75-1 cells after 48 hrs by sulforhodamine B assay. The assay is classed as functional. To be noted: ZR-75-1, 48 h. In outline: (§1)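 Cells grown in DMEM with 10% FBS and 2 mM L-glutamine, plated at densities set by doubling time, and held 24 h before dosing. Exposure was 48 h to 0.1, 1, 10 and 100 µM in triplicate wells. Cells fixed with cold TCA (final 10%) 60 min at 4 °C and stained with 0.4% SRB 20 min. Bound dye eluted in 10 mM Tris base and read at 540 nm (690 nm reference). GI50 is the concentration giving 50% reduction in net protein gain versus control; values are the mean of three determinations.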
For `COc1ccc(S(=O)(=O)Nc2ccc(C(=O)N[C@@H]3c4cc5c(cc4[C@@H](c4cc(OC)c(OC)c(OC)c4)[C@H]4C(=O)OC[C@@H]43)OCO5)cc2)cc1`, halving of growth (GI50) required 2.12 µM.

Regarding `COc1cc([C@@H]2c3cc4c(cc3[C@@H](NC(=O)c3ccc(NS(=O)(=O)c5cccc6ccccc56)cc3)[C@H]3COC(=O)[C@H]23)OCO4)cc(OC)c1OC`, the 50% growth inhibitory concentration (GI50) worked out at 2.81 µM.

The subject of a further assay is MCF7. The assay is described as follows: Growth inhibition of human MCF7 cells after 48 hrs by sulforhodamine B assay. The assay is classed as functional. The conditions noted are these: MCF7, 48 h. In outline: as §1
The molecule `COc1cc([C@@H]2c3cc4c(cc3[C@@H](NC(=O)c3ccc(NS(=O)(=O)c5cccc6cccnc56)cc3)[C@H]3COC(=O)[C@H]23)OCO4)cc(OC)c1OC` had a GI50 of 2.9 µM.

With `COc1ccc(S(=O)(=O)Nc2ccc(C(=O)N[C@@H]3c4cc5c(cc4[C@@H](c4cc(OC)c(OC)c(OC)c4)[C@H]4C(=O)OC[C@@H]43)OCO5)cc2)cc1`, halving of growth (GI50) required 0.16 µM. This GI50 lies about 18-fold lower than the previous one.

Consider `COc1cccc2c1C(=O)c1c(O)c3c(c(O)c1C2=O)C[C@@](O)(C(=O)CO)C[C@@H]3O[C@H]1C[C@H](N)[C@H](O)[C@H](C)O1` [DOXORUBICIN], for which the concentration for 50% growth inhibition (GI50) was determined as 0.17 µM.

The molecule `COc1cc([C@@H]2c3cc4c(cc3[C@@H](NC(=O)c3ccc(NS(=O)(=O)c5cccc6ccccc56)cc3)[C@H]3COC(=O)[C@H]23)OCO4)cc(OC)c1OC` showed a 50% growth inhibitory concentration (GI50) of 2.32 µM.

For the next assay, the system named is KB. As to the kind of experiment: Growth inhibition of human KB cells after 48 hrs by sulforhodamine B assay. Type of assay: functional.
Conditions: not given
In a few lines:
as §1
For `COc1cccc2c1C(=O)c1c(O)c3c(c(O)c1C2=O)C[C@@](O)(C(=O)CO)C[C@@H]3O[C@H]1C[C@H](N)[C@H](O)[C@H](C)O1` [DOXORUBICIN], halving of growth (GI50) required 0.17 µM.

`COc1cc([C@@H]2c3cc4c(cc3[C@@H](NC(=O)c3ccc(NS(=O)(=O)c5cccc6ccccc56)cc3)[C@H]3COC(=O)[C@H]23)OCO4)cc(OC)c1OC` yielded a GI50 of 2 µM.

Tested on in another assay: not listed separately
The assay is described as follows: Growth inhibition of human DWD cells after 48 hrs by sulforhodamine B assay. Type of assay: functional.
Conditions: not given
In a few lines:
as §1
`COc1cc([C@@H]2c3cc4c(cc3[C@@H](NC(=O)c3ccc(NS(=O)(=O)c5cccc6cccnc56)cc3)[C@H]3COC(=O)[C@H]23)OCO4)cc(OC)c1OC` registered a GI50 of 0.14 µM. This counts as sub-micromolar.

`COc1ccc(S(=O)(=O)Nc2ccc(C(=O)N[C@@H]3c4cc5c(cc4[C@@H](c4cc(OC)c(OC)c(OC)c4)[C@H]4C(=O)OC[C@@H]43)OCO5)cc2)cc1` had a GI50 of 2.02 µM.

`COc1cccc2c1C(=O)c1c(O)c3c(c(O)c1C2=O)C[C@@](O)(C(=O)CO)C[C@@H]3O[C@H]1C[C@H](N)[C@H](O)[C@H](C)O1` [DOXORUBICIN] registered a GI50 of 0.1 µM. Against the preceding molecule, the GI50 is about 20-fold lower.

The next assay has as its system COLO 205. As to the kind of experiment: Growth inhibition of human COLO205 cells after 48 hrs by sulforhodamine B assay. Type of assay: functional. The conditions noted are these: COLO 205, 48 h. In outline: as §1
`COc1cc([C@@H]2c3cc4c(cc3[C@@H](NC(=O)c3ccc(NS(=O)(=O)c5cccc6cccnc56)cc3)[C@H]3COC(=O)[C@H]23)OCO4)cc(OC)c1OC` returned a GI50 of 2.31 µM.

On to `COc1ccc(S(=O)(=O)Nc2ccc(C(=O)N[C@@H]3c4cc5c(cc4[C@@H](c4cc(OC)c(OC)c(OC)c4)[C@H]4C(=O)OC[C@@H]43)OCO5)cc2)cc1`, for which halving of growth (GI50) required 2.51 µM.

In the case of `COc1cccc2c1C(=O)c1c(O)c3c(c(O)c1C2=O)C[C@@](O)(C(=O)CO)C[C@@H]3O[C@H]1C[C@H](N)[C@H](O)[C@H](C)O1` [DOXORUBICIN], it took 0.14 µM to inhibit growth by half (GI50).

Take `COc1cc([C@@H]2c3cc4c(cc3[C@@H](NC(=O)c3ccc(NS(=O)(=O)c5cccc6ccccc56)cc3)[C@H]3COC(=O)[C@H]23)OCO4)cc(OC)c1OC`: the GI50 was found to be 2.12 µM.

A further assay concerns A549. The assay is described as follows: Growth inhibition of human A549 cells after 48 hrs by sulforhodamine B assay. The conditions noted are these: A549, 48 h. Type of assay: functional. In outline:
as §1
`COc1cc([C@@H]2c3cc4c(cc3[C@@H](NC(=O)c3ccc(NS(=O)(=O)c5cccc6cccnc56)cc3)[C@H]3COC(=O)[C@H]23)OCO4)cc(OC)c1OC` displayed a GI50 of 2.51 µM.

Take `COc1cc([C@@H]2c3cc4c(cc3[C@@H](NC(=O)c3ccc(NS(=O)(=O)c5cccc6ccccc56)cc3)[C@H]3COC(=O)[C@H]23)OCO4)cc(OC)c1OC`: halving of growth (GI50) required 2.6 µM.

Another assay relates to HOP-62. The assay is described as follows: Growth inhibition of human HOP62 cells after 48 hrs by sulforhodamine B assay. Type of assay: functional. The conditions noted are these: HOP-62, 48 h. In outline: as §1
In turn, `COc1cc([C@@H]2c3cc4c(cc3[C@@H](NC(=O)c3ccc(NS(=O)(=O)c5cccc6cccnc56)cc3)[C@H]3COC(=O)[C@H]23)OCO4)cc(OC)c1OC` had a GI50 of 2.61 µM. That is a single-digit micromolar value.

`COc1ccc(S(=O)(=O)Nc2ccc(C(=O)N[C@@H]3c4cc5c(cc4[C@@H](c4cc(OC)c(OC)c(OC)c4)[C@H]4C(=O)OC[C@@H]43)OCO5)cc2)cc1`: halving of growth (GI50) required 2.71 µM.

For `COc1cccc2c1C(=O)c1c(O)c3c(c(O)c1C2=O)C[C@@](O)(C(=O)CO)C[C@@H]3O[C@H]1C[C@H](N)[C@H](O)[C@H](C)O1` [DOXORUBICIN], the GI50 worked out at 0.14 µM.

`COc1cc([C@@H]2c3cc4c(cc3[C@@H](NC(=O)c3ccc(NS(=O)(=O)c5cccc6ccccc56)cc3)[C@H]3COC(=O)[C@H]23)OCO4)cc(OC)c1OC` registered a GI50 of 2.22 µM.

A further assay deals with A2780. As to the kind of experiment: Growth inhibition of human A2780 cells after 48 hrs by sulforhodamine B assay. The conditions noted are these: A2780, 48 h. The assay is classed as functional. In outline:
as §1
For the molecule `COc1cc([C@@H]2c3cc4c(cc3[C@@H](NC(=O)c3ccc(NS(=O)(=O)c5cccc6cccnc56)cc3)[C@H]3COC(=O)[C@H]23)OCO4)cc(OC)c1OC`, it took 2.42 µM to inhibit growth by half (GI50).

In turn, `COc1cccc2c1C(=O)c1c(O)c3c(c(O)c1C2=O)C[C@@](O)(C(=O)CO)C[C@@H]3O[C@H]1C[C@H](N)[C@H](O)[C@H](C)O1` [DOXORUBICIN] showed a GI50 of 0.16 µM.

The molecule `COc1cc([C@@H]2c3cc4c(cc3[C@@H](NC(=O)c3ccc(NS(=O)(=O)c5cccc6ccccc56)cc3)[C@H]3COC(=O)[C@H]23)OCO4)cc(OC)c1OC` had a GI50 of 2 µM.

The subject of another assay is COLO 205. As to the kind of experiment: Up-regulation of topoisomerase 2alpha in human COLO205 cells at 4 uM after 24 hrs by Western blotting analysis in presence of HDAC inhibitor, trichostatin A. Type of assay: functional, cell-based.
Conditions: not given
In outline:
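Colo-205 cells exposed 24 h to test agent plus TSA, each at 4 µM. Western blot of lysates probed for topo-IIα, with β-actin as loading control.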
`CC[C@@]1(O)C(=O)OCc2c1cc1n(c2=O)Cc2cc3ccccc3nc2-1`: the result was inactive.

In another assay the test system is COLO 205. The assay is described as follows: Induction of apoptosis in human COLO205 cells assessed as down regulation of Bcl-2 at 4 uM after 24 hrs by ELISA. The assay is classed as functional, cell-based.
Conditions: not given
In outline: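 Colo-205 cells treated 24 h at 4 µM, with etoposide and camptothecin as controls. Lysates added to Bcl2-antibody-coated wells, followed by a biotin-conjugated anti-human Bcl2 monoclonal antibody, in a Bcl2 ELISA.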
On to `CC[C@@]1(O)C(=O)OCc2c1cc1n(c2=O)Cc2cc3ccccc3nc2-1`, for which the outcome was Active.
